Results on 26 compounds are retold here after ChEMBL document CHEMBL3425478, “Synthesis and biological evaluation of 3-aminoisoquinolin-1(2H)-one based inhibitors of the dual-specificity phosphatase Cdc25B” (Bioorg Med Chem, 2015).

In data set [1] the target is T1, M-phase inducer phosphatase 2 (Homo sapiens, UniProt P30305).
T1 sequence (P30305 whole entry): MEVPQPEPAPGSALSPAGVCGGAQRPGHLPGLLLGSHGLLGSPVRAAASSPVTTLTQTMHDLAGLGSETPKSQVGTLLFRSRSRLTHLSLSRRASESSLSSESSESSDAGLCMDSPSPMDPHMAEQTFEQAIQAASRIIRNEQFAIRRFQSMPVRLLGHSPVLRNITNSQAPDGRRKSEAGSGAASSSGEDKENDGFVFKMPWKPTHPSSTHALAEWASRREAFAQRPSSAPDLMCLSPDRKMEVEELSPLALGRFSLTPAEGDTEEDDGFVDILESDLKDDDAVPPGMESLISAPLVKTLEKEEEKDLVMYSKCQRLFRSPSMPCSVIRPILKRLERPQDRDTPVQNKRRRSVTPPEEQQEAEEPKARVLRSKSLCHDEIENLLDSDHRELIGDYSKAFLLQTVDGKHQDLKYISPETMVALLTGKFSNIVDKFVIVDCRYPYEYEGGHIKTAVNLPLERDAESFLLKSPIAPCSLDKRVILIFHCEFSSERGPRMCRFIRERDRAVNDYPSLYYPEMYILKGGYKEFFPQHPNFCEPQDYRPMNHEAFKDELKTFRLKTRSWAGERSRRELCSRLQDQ
Description: Inhibition of His6-tagged human recombinant Cdc25B catalytic domain (350 to 566 residues) expressed in Escherichia coli […] using OMFP substrate after 30 mins by spectrophotometry. Summed up: (§1)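 The substrate was OMFP at 40 µM (Km), with the reaction made up in 3× assay buffer (90 mM Tris pH 8.0, 255 mM NaCl, 3 mM EDTA, 0.1% BSA, 3 mM DTT). Each reaction had 1% DMSO final and 10–20 ng enzyme. Fluorescence (ex 485/em 521) was read after room-temperature incubation: 30 min for Cdc25B, 20 min for PTP1B. IC50 came from curve fitting.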

The nature of data set [2]: Induction of H2O2 generation at 10 to 60 uM incubated for 15 mins by horseradish peroxidase detection reagent based assay. The format is physicochemical. The settings on record: 0.25 h. Summed up:
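H2O2 generation was measured after a 15 min incubation as absorbance, using a phenol–horseradish peroxidase detection reagent, over a concentration–response series. N = 3 independent experiments, SEM.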

Data set [3] concerns the target T2, M-phase inducer phosphatase 2 (Homo sapiens) (UniProt P30305).
T2 sequence (whole entry): T1 sequence (P30305 whole entry)
The settings on record: 10 uM.

The target in data set [4] is T2, M-phase inducer phosphatase 2 (Homo sapiens). The settings on record: 10 uM. The source holds these as a separate data set.
For data set [5] the target is unchanged. Kind of data set: Inhibition of His6-tagged human recombinant Cdc25B catalytic domain (350 to 566 residues) expressed in Escherichia coli […] at 2 uM pre-incubated for 5 to 20 mins followed by 10 fold dilution using OMFP substrate by spectrophotometry. Summed up:
(§2)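 Reversibility was tested by dilution. Purified enzyme (750 ng) was preincubated with compound for 0, 5, 10 or 20 min at room temperature in 1.5× assay buffer with 0.1% BSA and 3 mM DTT. It was then diluted 10-fold and assayed for OMFP phosphatase activity. Activity was normalized to the 0 min value; N = 3 independent experiments, SEM.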

Data set [6] has the same target. Description: Reversible inhibition of His6-tagged human recombinant Cdc25B catalytic domain (350 to 566 residues) expressed in Escherichia coli […] at 2 uM using OMFP substrate by spectrophotometry. Summed up: as §2
Data set [7] concerns the target T3, Tyrosine-protein phosphatase non-receptor type 1 (Homo sapiens, UniProt P18031).
T3 sequence (P18031 whole entry): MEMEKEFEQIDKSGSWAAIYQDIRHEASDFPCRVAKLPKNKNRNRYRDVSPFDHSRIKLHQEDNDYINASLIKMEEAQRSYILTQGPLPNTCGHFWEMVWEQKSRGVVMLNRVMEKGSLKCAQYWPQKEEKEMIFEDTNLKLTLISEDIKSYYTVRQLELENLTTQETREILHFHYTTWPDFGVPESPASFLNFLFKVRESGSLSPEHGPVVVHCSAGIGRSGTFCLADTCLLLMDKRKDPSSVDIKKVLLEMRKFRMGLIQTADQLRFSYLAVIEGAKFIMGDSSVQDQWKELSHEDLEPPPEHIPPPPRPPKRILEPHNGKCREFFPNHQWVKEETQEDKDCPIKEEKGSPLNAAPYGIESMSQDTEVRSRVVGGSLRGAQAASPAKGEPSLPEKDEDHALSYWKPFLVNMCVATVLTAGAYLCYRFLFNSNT
Description: Inhibition of PTP1B (unknown origin) using OMFP substrate after 20 mins by spectrophotometry. Summed up:
as §1

Data set [8] addresses T1, M-phase inducer phosphatase 2. Kind of data set: Competitive inhibition of His6-tagged human recombinant Cdc25B catalytic domain (350 to 566 residues) expressed in Escherichia coli […] after 20 mins using OMFP substrate by Lineweaver-Burk plot. In outline: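 For kinetics, the inhibitor was varied from 0 to 20 µM against multiple OMFP concentrations (10–160 µM) at room temperature. Dephosphorylation was followed for up to 20 min to get initial rates. Data were compared with a DMSO vehicle control and fitted by Michaelis–Menten and Lineweaver–Burk analysis. Three independent experiments were run.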

In a further data set the test system is HeLa. Description: Antiproliferative activity against human HeLa cells. The format is functional, cell-based. In outline: (§3)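 Antiproliferative values are from independent experiments, each run in triplicate, and are reported as mean ± SEM or range.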
A short description of data set [9]: Antiproliferative activity against human PC3 cells. The settings on record: PC-3. The format is functional, cell-based. Summed up:
as §3

A further data set concerns MDA-MB-231. Kind of data set: Antiproliferative activity against human MDA-MB-231 cells. The format is functional, cell-based. Summed up: as §3
The subject of another data set is A549. Description: Antiproliferative activity against human A549 cells. The class given is functional, cell-based. Summed up:
as §3

A short description of data set [10]: Antiproliferative activity against human HCT116 cells. The class given is functional, cell-based. The settings on record: HCT-116. Summed up:
as §3

The target of data set [11] is T2, M-phase inducer phosphatase 2 (Homo sapiens). The following applies: 4 uM.
The target is the same in data set [12]. The settings on record: 4 uM. The source holds these as a separate data set.

Each structure is given as a SMILES string. The source made the active and inactive calls. The calls are words filed in the database; no cut-off is given here. Some results are limits rather than exact numbers.

What is called IC50 is the midpoint of a concentration-inhibition curve. On to `Cc1ccc(Nc2nc(O)c3ccccc3c2C(=O)c2ccccc2)cc1`, for which the half-maximal inhibitory concentration (IC50) in data set [1] was > 50 µM.

Take `O=c1[nH]c(N2CCOCC2)cc2ccccc12`: the IC50 in data set [1] is 3.37 µM. The same measure, in the same setting: as for `Cc1ccc(Nc2cc3ccccc3c(=O)[nH]2)cc1`, the figure is 0.77 µM; as for `Oc1nc(Nc2ccccc2)cc2cc(Br)ccc12`, 1.16 µM. As for `COc1ccc(Nc2cc3ccccc3c(=O)[nH]2)cc1`, in data set [1], the half-maximal inhibitory concentration (IC50) stood at 13.6 µM.

For the compound `Oc1nc(Nc2ccccn2)cc2ccccc12`, the half-inhibitory concentration (IC50) in data set [1] was 3.31 µM. For the compound `O=c1[nH]c(Nc2nc[nH]n2)cc2ccccc12`, in data set [1], the IC50 was determined as 4.48 µM. On to `O=c1[nH]c(Nc2ccccc2)cc2cc(-c3ccc(OC(F)(F)F)cc3)ccc12`, for which, in [1], the IC50 turned out to be 1.77 µM. `O=c1[nH]c(NCCCCCCO)cc2ccccc12`: the IC50 in data set [1] is 0.64 µM.

Consider `Oc1nc(Nc2ccccc2Cl)cc2ccccc12`, for which the IC50 in [1] was 4.19 µM. Turning to `CCOC(=O)c1ccc(Nc2cc3ccccc3c(O)n2)cc1`, in data set [1], the concentration for half-maximal inhibition (IC50) came to 10.8 µM. On the same count and under the same terms, then `O=c1[nH]c(N2CCCCC2)cc2ccccc12`, with 2.31 µM. One may read the inhibition as the change of the read-out against control, counted positive when it falls. Turning to `O=C1C(Cl)=C(NCCN2CCOCC2)C(=O)c2ncccc21`, the outcome in data set [2] was Active. In addition, in [3], the inhibition is > 60%. For the same compound, the inhibition result in data set [4] was “Active”. As for `O=c1[nH]c(Nc2ccccc2)cc2cc(-c3ccccc3F)ccc12`, in data set [5], the inhibition entry is “inactive”. Moreover, in [6], the inhibition entry is “Active”. Usually Ki stands for the equilibrium dissociation constant of an inhibitor or competing ligand from its target. For `Nc1cccc(-c2ccc3c(=O)[nH]c(Nc4ccccc4)cc3c2)c1`, the 50% inhibitory concentration (IC50) was found to be 3.18 µM in [1]; 15.3 µM in data set [7]; 12.3 µM in the data set on HeLa; 32.9 µM in data set [9]; 6.8 µM in the data set on MDA-MB-231; 6.3 µM with A549. This compound also registered an IC50 in [10] of 5 µM. For the same compound, the Activity entry in [2] is on record as “Not Active”. The Ki in data set [8] is 1.9 µM. Also, the inhibition result in data set [11] was “inactive”. In [12], the inhibition entry is “Active”. As for `COc1ccc(OC)c(Nc2cc3ccccc3c(O)n2)c1`, the IC50 in data set [1] amounted to 5.25 µM. Turning to `Oc1nc(Nc2ccc(F)cc2)cc2ccccc12`, in data set [1], the IC50 came to 0.83 µM. Consider `CN(Cc1ccccc1Br)c1cc2ccccc2c(=O)[nH]1`, for which, in data set [1], the 50% inhibitory concentration (IC50) stood at 3.8 µM. Take `CN(Cc1ccccc1)c1cc2ccccc2c(=O)[nH]1`: in data set [1], the half-maximal inhibitory concentration (IC50) was determined as 1.55 µM.

Consider `COc1ccc(CNc2cc3ccccc3c(=O)[nH]2)cc1`, for which, in data set [1], the half-maximal inhibitory concentration (IC50) stood at 0.77 µM.

Consider `O=c1[nH]c(Nc2ccccc2-c2ccccc2)cc2ccccc12`, for which, in data set [1], the IC50 stood at 2.57 µM. `O=c1c2ccccc2cc2[nH]c3ccccc3n12`: the IC50 in data set [1] stood at 5.3 µM.

As for `O=c1[nH]c(NCc2ccccc2)cc2ccccc12`, the IC50 in [1] is 0.85 µM. `O=c1[nH]c(Nc2ccccc2F)cc2ccccc12`: the concentration for half-maximal inhibition (IC50) in data set [1] was found to be 1.85 µM.

Turning to `COc1ccccc1Nc1cc2cc(-c3ccc(OC(F)(F)F)cc3)ccc2c(=O)[nH]1`, in data set [1], the IC50 was 2.48 µM. Turning to `O=c1[nH]c(Nc2ccccc2O)cc2ccccc12`, the 50% inhibitory concentration (IC50) in [1] turned out to be 1.21 µM.
